≈ marks a conversion by molar mass, not a printed value. Calls of active or inactive are those of the source. No cut-off for these calls is given here.
Key:
[1] = system: Bartonella sp.; assay: Antibacterial activity against Bartonella ssp. […] by agar dilution method; assay type: functional
[2] = Antibacterial activity against Francisella tularensis subspecies holarctica LVS after 48 hrs by broth dilution method; assay type: functional, Francisella tularensis subsp. holarctica LVS
[3] = system: Staphylococcus aureus; assay: Antibacterial activity against methicillin-resistant Staphylococcus aureus ATCC 43300 […] by agar dilution method; assay type: functional
[4] = system: Escherichia coli; assay: Antibacterial activity against Escherichia coli K-12 […] by agar dilution method; assay type: functional, organism-based
[5] = system: Staphylococcus aureus; assay: Antibacterial activity against methicillin-susceptible Staphylococcus aureus ATCC 25923 […] by agar dilution method; assay type: functional
[6] = system: Staphylococcus aureus; assay: Antibacterial activity against methicillin-resistant Staphylococcus aureus ATCC 43300 assessed as growth inhibition at 10 ug after 24 hrs by agar-diffusion assay in presence of PPh3; assay type: functional, organism-based
Procedure, shortened: (§1)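 Kirby-Bauer well diffusion on an MRSA lawn (0.5 McFarland suspension swabbed onto tryptic soy agar). Four test agents sat in wells equidistant from a centre well holding 1 mg of additive in DMSO; a DMSO-only centre well served as vehicle control. After overnight incubation at 37 °C, the inhibition zones were examined for size or shape change.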

[7] = system: Staphylococcus aureus; assay: Antibacterial activity against methicillin-resistant Staphylococcus aureus ATCC 43300 assessed as growth inhibition at 10 ug after 24 hrs by agar-diffusion assay in presence of CoA; assay type: functional, organism-based; procedure, shortened: as §1
[8] = system: Staphylococcus aureus; assay: Antibacterial activity against methicillin-resistant Staphylococcus aureus ATCC 43300 assessed as growth inhibition at 10 ug after 24 hrs by agar-diffusion assay in presence of iPrSSiPr; assay type: functional, organism-based; procedure, shortened: as §1
[9] = system: Staphylococcus aureus; assay: Antibacterial activity against methicillin-resistant Staphylococcus aureus ATCC 43300 assessed as growth inhibition at 10 ug after 24 hrs by agar-diffusion assay in presence of GSH; assay type: functional, organism-based; procedure, shortened: as §1
[10] = system: Staphylococcus aureus; assay: Antibacterial activity against methicillin-resistant Staphylococcus aureus ATCC 43300 assessed as growth inhibition at 10 ug after 24 hrs by agar-diffusion assay in presence of lysine; assay type: functional, organism-based; procedure, shortened: as §1
[11] = system: Staphylococcus aureus; assay: Antibacterial activity against methicillin-resistant Staphylococcus aureus ATCC 43300 assessed as growth inhibition at 10 ug after 24 hrs by agar-diffusion assay in presence of glycine; assay type: functional, organism-based; procedure, shortened: as §1
[12] = system: Staphylococcus aureus; assay: Antibacterial activity against methicillin-resistant Staphylococcus aureus ATCC 43300 assessed as growth inhibition at 10 ug after 24 hrs by agar-diffusion assay in presence of valine; assay type: functional, organism-based; procedure, shortened: as §1
[13] = system: Staphylococcus aureus; assay: Antibacterial activity against methicillin-resistant Staphylococcus aureus ATCC 43300 assessed as growth inhibition at 10 ug after 24 hrs by agar-diffusion assay in presence of cystine; assay type: functional, organism-based

Row | Structure (SMILES) | Activity [1] | MIC [2] | MIC [3] | Activity [4] | MIC [5] | growth inhibition (GI) [6] | growth inhibition (GI) [7] | growth inhibition (GI) [8] | growth inhibition (GI) [9] | growth inhibition (GI) [10] | growth inhibition (GI) [11] | growth inhibition (GI) [12] | growth inhibition (GI) [13]
1 | CCCNSSNCCC | inactive | 16 µg/mL (≈ 88.7 µM) | 4 µg/mL (≈ 22.2 µM) | inactive | 8 µg/mL (≈ 44.4 µM) | – | – | – | – | – | – | – | –
2 | CC1CCC(C(C)C)C(OSSOC2CC(C)CCC2C(C)C)C1 (racemic) | inactive | 4 µg/mL (≈ 10.7 µM) | 16 µg/mL (≈ 42.7 µM) | inactive | 8 µg/mL (≈ 21.4 µM) | – | – | – | – | – | – | – | –
3 | CC(COSSOCC(C)c1ccccc1)c1ccccc1 (racemic) | inactive | 8 µg/mL (≈ 23.9 µM) | 16 µg/mL (≈ 47.8 µM) | inactive | 16 µg/mL (≈ 47.8 µM) | – | – | – | – | – | – | – | –
4 | CC(C)[C@@H]1CC[C@@H](C)C[C@H]1OSSO[C@@H]1C[C@H](C)CC[C@H]1C(C)C | inactive | 4 µg/mL (≈ 10.7 µM) | 16 µg/mL (≈ 42.7 µM) | inactive | 8 µg/mL (≈ 21.4 µM) | – | – | – | – | – | – | – | –
5 | CC(C)SSSSC(C)C | inactive | 8 µg/mL (≈ 37.3 µM) | 32 µg/mL (≈ 149 µM) | inactive | 32 µg/mL (≈ 149 µM) | – | – | – | – | – | – | – | –
6 | O=C(O)c1cn(C2CC2)c2cc(N3CCNCC3)c(F)cc2c1=O [CIPROFLOXACIN] | – | 0.125 µg/mL (≈ 0.377 µM) | – | – | – | – | – | – | – | – | – | – | –
7 | CC(C)SSc1ccc([N+](=O)[O-])cc1 | – | – | – | – | – | Active | inactive | Active | inactive | Active | Active | Active | inactive
8 | c1ccc(NSSNc2ccccc2)cc1 | inactive | 0.5 µg/mL (≈ 2.01 µM) | 4 µg/mL (≈ 16.1 µM) | inactive | 4 µg/mL (≈ 16.1 µM) | – | – | – | – | – | – | – | –
9 | CC(C)CN(CC(C)C)SSN(CC(C)C)CC(C)C | inactive | 1 µg/mL (≈ 3.12 µM) | 16 µg/mL (≈ 49.9 µM) | inactive | 16 µg/mL (≈ 49.9 µM) | – | – | – | – | – | – | – | –
10 | CCC(C)NSSNC(C)CC (centres undefined) | inactive | 8 µg/mL (≈ 38.4 µM) | 16 µg/mL (≈ 76.8 µM) | inactive | 16 µg/mL (≈ 76.8 µM) | – | – | – | – | – | – | – | –
11 | CC[C@@H](C)OSSO[C@H](C)CC | inactive | 16 µg/mL (≈ 76.1 µM) | 32 µg/mL (≈ 152 µM) | inactive | 16 µg/mL (≈ 76.1 µM) | – | – | – | – | – | – | – | –
12 | CCC(C)OSSOC(C)CC (centres undefined) | inactive | 16 µg/mL (≈ 76.1 µM) | 8 µg/mL (≈ 38 µM) | inactive | 16 µg/mL (≈ 76.1 µM) | – | – | – | – | – | – | – | –
13 | CC(C)N(SSN(C(C)C)C(C)C)C(C)C | inactive | 32 µg/mL (≈ 121 µM) | 1 µg/mL (≈ 3.78 µM) | inactive | 2 µg/mL (≈ 7.56 µM) | – | – | – | – | – | – | – | –
14 | CCCCSSSSCCCC | inactive | 4 µg/mL (≈ 16.5 µM) | 32 µg/mL (≈ 132 µM) | inactive | 64 µg/mL (≈ 264 µM) | – | – | – | – | – | – | – | –
15 | CCCCOSSOCCCC | inactive | 4 µg/mL (≈ 19 µM) | 8 µg/mL (≈ 38 µM) | inactive | 0.25 µg/mL (≈ 1.19 µM) | – | – | – | – | – | – | – | –
16 | C[C@@H](c1ccccc1)N(Cc1ccccc1)SSN(Cc1ccccc1)[C@@H](C)c1ccccc1 | inactive | 16 µg/mL (≈ 33 µM) | 64 µg/mL (≈ 132 µM) | inactive | 16 µg/mL (≈ 33 µM) | – | – | – | – | – | – | – | –
17 | c1ccc(OSSOc2ccccc2)cc1 | inactive | 1 µg/mL (≈ 3.99 µM) | 2 µg/mL (≈ 7.99 µM) | inactive | 2 µg/mL (≈ 7.99 µM) | – | – | – | – | – | – | – | –
18 | CC(C)NSSNC(C)C | inactive | 2 µg/mL (≈ 11.1 µM) | 32 µg/mL (≈ 177 µM) | inactive | 32 µg/mL (≈ 177 µM) | – | – | – | – | – | – | – | –
19 | CCC(C)SSSSC(C)CC (centres undefined) | inactive | 16 µg/mL (≈ 66 µM) | 64 µg/mL (≈ 264 µM) | inactive | 32 µg/mL (≈ 132 µM) | – | – | – | – | – | – | – | –
20 | CC1(C)S[C@@H]2[C@H](NC(=O)Cc3ccccc3)C(=O)N2[C@H]1C(=O)O [PENICILLIN G] | – | – | 64 µg/mL (≈ 191 µM) | – | 0.25 µg/mL (≈ 0.748 µM) | Active | Active | Active | Active | Active | Active | Active | Active
21 | CCCSSSSCCC | inactive | 1 µg/mL (≈ 4.66 µM) | 32 µg/mL (≈ 149 µM) | inactive | 32 µg/mL (≈ 149 µM) | – | – | – | – | – | – | – | –
22 | c1ccc(SSSSc2ccccc2)cc1 | inactive | 2 µg/mL (≈ 7.08 µM) | 8 µg/mL (≈ 28.3 µM) | inactive | 8 µg/mL (≈ 28.3 µM) | – | – | – | – | – | – | – | –
23 | C=CCN(CC=C)SSN(CC=C)CC=C | inactive | 16 µg/mL (≈ 62.4 µM) | 0.5 µg/mL (≈ 1.95 µM) | inactive | 1 µg/mL (≈ 3.9 µM) | – | – | – | – | – | – | – | –
24 | CCCOSSOCCC | inactive | 16 µg/mL (≈ 87.8 µM) | 32 µg/mL (≈ 176 µM) | inactive | 32 µg/mL (≈ 176 µM) | – | – | – | – | – | – | – | –
25 | CCN(CC)SSN(CC)CC | inactive | 16 µg/mL (≈ 76.8 µM) | 2 µg/mL (≈ 9.6 µM) | inactive | 2 µg/mL (≈ 9.6 µM) | – | – | – | – | – | – | – | –
26 | CN(C)SSN(C)C | inactive | 8 µg/mL (≈ 52.5 µM) | 0.5 µg/mL (≈ 3.28 µM) | inactive | 0.25 µg/mL (≈ 1.64 µM) | – | – | – | – | – | – | – | –
27 | CCCCNSSNCCCC | inactive | 4 µg/mL (≈ 19.2 µM) | 32 µg/mL (≈ 154 µM) | inactive | 8 µg/mL (≈ 38.4 µM) | – | – | – | – | – | – | – | –
28 | CC(C)[C@H]1CC[C@H](C)C[C@@H]1OSSO[C@H]1C[C@@H](C)CC[C@@H]1C(C)C | inactive | 4 µg/mL (≈ 10.7 µM) | 8 µg/mL (≈ 21.4 µM) | inactive | 8 µg/mL (≈ 21.4 µM) | – | – | – | – | – | – | – | –
29 | CC[C@H](C)OSSO[C@@H](C)CC | inactive | 16 µg/mL (≈ 76.1 µM) | 32 µg/mL (≈ 152 µM) | inactive | 16 µg/mL (≈ 76.1 µM) | – | – | – | – | – | – | – | –
30 | C[C@H](c1ccccc1)N(Cc1ccccc1)SSN(Cc1ccccc1)[C@H](C)c1ccccc1 | inactive | 16 µg/mL (≈ 33 µM) | 64 µg/mL (≈ 132 µM) | inactive | 16 µg/mL (≈ 33 µM) | – | – | – | – | – | – | – | –

Source: ChEMBL document CHEMBL2029337, “Synthesis and antimicrobial activities of structurally novel S,S'-bis(heterosubstituted) disulfides” (Bioorg Med Chem Lett, 2012)
